Several values for one entry are separate records, joined by “and”; a condition that tells them apart may be missing. Identical values can stand only once.
Experiments:
[1] = In vivo blood glucose was determined in obese, hyperglycemic, hyperinsulinemic, insulin-resistant KKAy mice after a dose of 500 mg/kg for 4 days; format: functional, Mus musculus
[2] = test system: Mus musculus; assay: Terminal blood glucose level was determined in ob/ob mice after oral administration for two weeks (control = 226+/-29); format: functional
How it was run: (§1)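 ob/ob mice on Purina 5015 chow, given drug as admixture in milled chow for 14 days. Intake measured from food-bowl weight change. Blood from retro-orbital sinus, heparinized, kept on ice and analyzed promptly. Blood glucose measured before and after treatment. Group sizes 8–15, housed at 21 °C on 12 h light–dark cycle; two-way ANOVA, Student–Newman–Keuls post hoc.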

[3] = test system: Mus musculus; assay: Terminal lean body weight was determined in ob/ob mice after oral administration for two weeks (control = 25+/-1); format: functional
[4] = species: Mus musculus; assay: Initial blood glucose level was determined in ob/ob mice (control=228+/-19); format: functional; how it was run: as §1
[5] = test system: Mus musculus; assay: Terminal fat body weight was determined in ob/ob mice after oral administration for two weeks (control = 28+/-0.9); format: functional
[6] = test system: Mus musculus; assay: Terminal body weight was determined in ob/ob mice after oral administration for two weeks (control = 53+/-1); format: functional
[7] = test system: Mus musculus; assay: Average daily food consumption was determined in ob/ob mice after oral administration for two weeks (control = 90+/-3); format: functional
[8] = species: Mus musculus; assay: Initial body weight was determined in ob/ob mice (control=55+/-1); format: functional
[9] = species: Mus musculus; assay: Average daily dose was determined in ob/ob mice(control=0); format: functional
[10] = Inhibition of creatine transport was assessed from Percent inhibition of [C14] creatine uptake; format: functional; parameters: concentration or dose not given beside the values; conditions: dose or concentration not given here
[11] = biological target: Creatine kinase M-type (Homo sapiens) (UniProt P06732); assay: Reaction rate of creatine kinase activity is determined at 1 mM concentration
Sequence of Creatine kinase M-type (Homo sapiens) (P06732 whole entry): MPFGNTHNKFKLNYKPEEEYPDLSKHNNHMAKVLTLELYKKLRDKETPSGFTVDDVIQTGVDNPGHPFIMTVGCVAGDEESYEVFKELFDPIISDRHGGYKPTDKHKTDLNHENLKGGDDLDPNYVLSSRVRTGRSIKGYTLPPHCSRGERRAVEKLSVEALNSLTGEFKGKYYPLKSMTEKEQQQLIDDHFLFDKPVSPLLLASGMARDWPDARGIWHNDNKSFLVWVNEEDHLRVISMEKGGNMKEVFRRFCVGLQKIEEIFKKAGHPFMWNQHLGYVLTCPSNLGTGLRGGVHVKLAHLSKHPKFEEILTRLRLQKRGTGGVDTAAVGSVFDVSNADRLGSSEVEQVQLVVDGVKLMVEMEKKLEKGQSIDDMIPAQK

[12] = test system: Mus musculus; assay: In vivo blood glucose was determined in obese,hyperglycemic,hyperinsulinemic,insulin-resistant KKAy mice after a dose of 500 mg/kg for 4 days; format: functional
How it was run: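 KKAy mice (obese, hyperinsulinemic) grouped into treated and control (n = 6) after pretest glucose on an Alpkem autoanalyzer. Compound given in food at 500 mg/kg for 4 days, then nonfasting blood glucose measured. Result expressed as treated/control (T/C). Wilcoxon rank-sum test applied when T/C < 0.80.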

[13] = biological target: Creatine kinase M-type (Homo sapiens) (UniProt P06732); assay: Reaction rate of creatine kinase was determined at 50 mM concentration (relative to creatine)
[14] = test system: Rhesus monkey; assay: Fasting plasma glucose was determined in insulin-resistant Rhesus monkeys after a treatment sequence of placebo followed by a dose of 3 mg/kg/day; format: functional, organism-based; conditions: Cercopithecidae
How it was run: (§2)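 Insulin-resistant rhesus monkeys (ovariectomized females, 15–30 years) dosed orally once daily around 8 a.m., drug dissolved in diet orange soda and drunk voluntarily from a syringe tip. Sequence: placebo, 10 mg/kg/day, placebo, 3 mg/kg/day; placebo phases averaged. Meal tolerance test in conscious animals: glucose and insulin after overnight fast and for 3 h after a liquid meal. Insulin by double-antibody RIA (125I-porcine insulin tracer, human insulin standard); repeated-measures ANOVA, Tukey post hoc.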

[15] = test system: Rhesus monkey; assay: Post-prandial plasma insulin was determined in insulin-resistant Rhesus monkeys after a treatment sequence of placebo followed by a dose of 10 mg/kg/day; format: functional, organism-based; conditions: Cercopithecidae; how it was run: as §2
[16] = test system: Rhesus monkey; assay: Post-prandial plasma insulin was determined in insulin-resistant Rhesus monkeys after a treatment sequence of placebo followed by a dose of 3 mg/kg/day; format: functional, organism-based; conditions: Cercopithecidae; how it was run: as §2
[17] = test system: Rhesus monkey; assay: Fasting plasma insulin was determined in insulin-resistant Rhesus monkeys after a treatment sequence of placebo followed by a dose of 10 mg/kg/day; format: functional, organism-based; conditions: Cercopithecidae
How it was run: (§3)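 Ovariectomized female rhesus monkeys aged 15–30 y, with fasting insulin and glucose elevated over the colony norm. Compound dissolved in diet orange soda and drunk voluntarily from a syringe once daily at ~8:00 a.m. Sequence: placebo, 10 mg/kg/day, placebo, 3 mg/kg/day; placebo phases averaged. Overnight fast. Insulin by double-antibody RIA (guinea pig anti-human insulin, 125I-porcine insulin tracer, human insulin standard). Repeated-measures ANOVA, Tukey post hoc.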

[18] = biological target: Creatine kinase M-type (Homo sapiens) (UniProt P06732); assay: Reaction rate of creatine kinase was determined (relative to creatine)
[19] = test system: Rhesus monkey; assay: Fasting plasma insulin was determined in insulin-resistant Rhesus monkeys after a treatment sequence of placebo followed by a dose of 3 mg/kg/day; format: functional, organism-based; conditions: Cercopithecidae; how it was run: as §3

N=C(N)NNC(Cc1ccccc1)C(=O)O (stereo not drawn)
MISS T/C [1]: 0.87

N=C(N)NCC(=O)O [GUANIDINO ACETATE]
MISS T/C [1]: <0.62

N=C(N)N/N=C/C(=O)O
MISS T/C [1]: <0.52

Cl.NCCNC(=NCC(=O)O)NCCN
MISS T/C [1]: 0.86

CCCCCC/C(=N\N=C(N)N)C(=O)O
MISS T/C [1]: 0.73

CNC(=N)N/N=C/C(=O)O
MISS T/C [1]: 0.94

N=C(N)/N=C(\N)NCCS(=O)O
MISS T/C [1]: 0.92

Cl.Cl.N=C(N)CNCC(=O)O
MISS T/C [1]: 1.18

NNc1nncc(O)n1
MISS T/C [1]: 0.84

N=C(NN)NCC(=O)O
Blood glucose [2]: 97 mg/dL
Body weight [3]: 23 g
Blood glucose [4]: 227 mg/dL
Body weight [5]: 23 g
Body weight [6]: 46 g
Food intake [7]: 87 g/kg
Body weight [8]: 52 g
Dose [9]: 436 mg/kg
MISS T/C [1]: 0.51

CN(NC(=NCC(=O)O)NN(C)C(=O)OC(C)(C)C)C(=O)OC(C)(C)C
MISS T/C [1]: 0.85

N/N=C(\NN)N[C@H](C(=O)O)c1ccccc1
MISS T/C [1]: 1.06

Cl.O=C(O)/C=N/Nc1ccccn1
MISS T/C [1]: <0.73

CN(CC(=O)O)C(=N)N
inhibition [10]: 92%
Reaction rate [11]: 100

Cl.Cl.N/C(CNCC(=O)O)=N\O
MISS T/C [1]: 0.88

NNC(=NCCCC(=O)O)NN
MISS T/C [1]: 0.93

N=C(N)/N=C(\N)NCC(=O)O
MISS T/C [1]: 1.01

Cl.NNC1=NC(=O)CNN1
MISS T/C [1]: 1

C[C@@H](N=C(NN)NN)C(=O)O
MISS T/C [1]: 0.66

Cl.Cl.N=C(CN)NCCC(=O)O
MISS T/C [1]: 0.97

N=C(NN)NCCCC(=O)O
MISS T/C [1]: 1.14

CCC(NN=C(N)N)C(=O)O (stereo not drawn)
MISS T/C [1]: 1.08

CN(/N=C/C(=O)O)C(=N)N
MISS T/C [1]: 0.95

N=C(N)NNC(C(=O)O)c1ccccc1 (stereo not drawn)
MISS T/C [1]: 1.11

N/N=C(\NN)N[C@@H](Cc1ccccc1)C(=O)O
MISS T/C [1]: 0.88

Nc1nccn1NCC(=O)O
MISS T/C [1]: 0.99

N/N=C(\NCCO)NCC(=O)O
MISS T/C [1]: 1.01

N/C(=N/NCC(=O)O)N/N=C/c1ccccc1
MISS T/C [1]: 0.89

N/N=C(/NCC(=O)O)NN1CCOCC1
MISS T/C [1]: 1

Nc1nncn1NCC(=O)O
MISS T/C [1]: 0.96

N=C(N)NNCC(=O)O
blood glucose treated/control ratio [12]: <0.61
Reaction rate [13]: 0.24
inhibition [10]: 36%

Cl.Cl.N/C(CNCCC(=O)O)=N\O
MISS T/C [1]: 1

COC(=O)CNN=C(N)N.Cl
MISS T/C [1]: 1.12

O=C(O)CNC1=NNC(=O)NN1
MISS T/C [1]: 1.04

C[C@H](N=C(NN)NN)C(=O)O
MISS T/C [1]: 0.57

COC(=O)/C=N/N=C(N)N
MISS T/C [1]: 1.16

N=C(N)N/N=C(/C(=O)O)c1ccccc1
MISS T/C [1]: 1.04

N/N=C(\N)N(N)CC(=O)O
Plasma glucose [14]: 81 mg/dL and < 64 mg/dL
blood glucose treated/control ratio [12]: <0.43
Blood glucose [2]: <57 mg/dL
AUC [15]: 30 mU min dl-1
AUC [16]: 38 mU min dl-1
Body weight [3]: <22 g
Plasma insulin [17]: 35 uU ml-1
Blood glucose [4]: 228 mg/dL
Body weight [5]: <22 g
Body weight [6]: <44 g
Reaction rate [18]: 0
Plasma insulin [19]: 41 uU ml-1
Food intake [7]: <52 g/kg
Body weight [8]: <59 g
Dose [9]: 26 mg/kg

N=C(NN)NCCC(=O)O
MISS T/C [1]: 0.83

N=C(N)/N=C(\N)NCCCC(=O)O
MISS T/C [1]: 1.05

Cl.Cl.N=C(N)CNCCC(=O)O
MISS T/C [1]: 0.96

O=C(O)/C=N/NC1=NCCN1
MISS T/C [1]: 1.01

NC(=O)NNC(=NCC(=O)O)NNC(N)=O
MISS T/C [1]: 0.86

N/N=C(/NCC(=O)O)Nc1cc[nH]n1
MISS T/C [1]: 0.89

N=C(N)/N=C(\N)NCCC(=O)O
MISS T/C [1]: 0.88

CN(C)CCNC(=NCC(=O)O)NCCN(C)C
MISS T/C [1]: 0.95

CC/C(=N\N=C(N)N)C(=O)O.Cl
MISS T/C [1]: 0.77

N=C(N)N/N=C(\Cc1ccccc1)C(=O)O
MISS T/C [1]: 0.68

N/C(=N\N=C\C(=O)O)N/N=C/C(=O)O
MISS T/C [1]: 0.88

N=C(N)C(=N)NCC(=O)O
MISS T/C [1]: 1.08

COC(=O)CC/N=C(\N)C(=N)N.Cl.Cl
MISS T/C [1]: 1

CC(C)NNC(=N)NNCC(=O)O
MISS T/C [1]: 0.9

N=C(NN)NNCC(=O)O
blood glucose treated/control ratio [12]: 0.69
Blood glucose [2]: <85 mg/dL
Body weight [3]: <22 g
Blood glucose [4]: 226 mg/dL
Body weight [5]: <20 g
Body weight [6]: <43 g
Reaction rate [18]: 0
inhibition [10]: 26%
Food intake [7]: 81 g/kg
Body weight [8]: 52 g
Dose [9]: 406 mg/kg

NNC(=NCCC(=O)O)NN
MISS T/C [1]: 0.78

CC(=O)NNC(=NCC(=O)O)NNC(C)=O
MISS T/C [1]: 0.84

Cl.Cl.N=C(CN)NCC(=O)O
MISS T/C [1]: 0.95

CC(C)=NNC(=N)NNCC(=O)O
MISS T/C [1]: 0.98

Cc1cc(C)n(NC(=NCC(=O)O)Nn2nc(C)cc2C)n1
MISS T/C [1]: 1

N/N=C(/NCC(=O)O)NNC(N)=O
MISS T/C [1]: 0.86

CC(C)(C)OC(=O)NCC/N=C(\NN)NCC(=O)O
MISS T/C [1]: 0.81

C/C(=N\N=C(N)N)C(=O)O.Cl
MISS T/C [1]: 0.9

CC(C)[C@H](N=C(NN)NN)C(=O)O
MISS T/C [1]: 0.56

Cl.Cl.NCC(CN)CCC(=O)O
MISS T/C [1]: 0.84

N=C(NCCN)NCC(=O)O
MISS T/C [1]: 0.99

N/N=C(/NCC(=O)O)NNc1ccccn1
MISS T/C [1]: 0.91

Cl.Cl.N=C(N)C(=N)NCCC(=O)O
MISS T/C [1]: 1.1

CC(C)(C)OC(=O)NCCNC(=NCC(=O)O)NCCNC(=O)OC(C)(C)C
MISS T/C [1]: 0.9

CN1NC(=O)CN=C1NN
MISS T/C [1]: 1.16

CN(C)/N=C(\NN)NCC(=O)O
MISS T/C [1]: 0.8

O=C(O)CN=C(NCCO)NCCO
MISS T/C [1]: 1.07

COC(=O)NNC(=NCC(=O)O)NNC(=O)OC
MISS T/C [1]: 0.92

NNC(=NCC(=O)O)NN
blood glucose treated/control ratio [12]: 0.23
Reaction rate [18]: 0.1
inhibition [10]: 88%

NN1CCNN=C1NCC(=O)O
MISS T/C [1]: 0.77

N/C(=N/CC(=O)O)NO
MISS T/C [1]: 1.06

N=C(N)NNCCC(=O)O
MISS T/C [1]: 1.11

N=C(N)N(N)CC(=O)O
MISS T/C [1]: 1.04

CC(C)(C)OC(=O)NNC(=NCC(=O)O)NNC(=O)OC(C)(C)C
MISS T/C [1]: 0.86

Cl.NC1=NC(=O)CNN1
MISS T/C [1]: 1.08

Nc1nncc(O)n1
MISS T/C [1]: 0.98

CCOC(=O)CC/N=C(\N)N=C(N)N.Cl.Cl
MISS T/C [1]: 1.06

CC1=NN=C(NCC(=O)O)NN1
MISS T/C [1]: 0.97
